Data: ChEMBL document CHEMBL1255535, “7-O-Arylmethylgalangin as a novel scaffold for anti-HCV agents” (Bioorg Med Chem Lett, 2010)
pEC50: −log10 of the molar value.

What was measured:
Hepatitis C virus = test: Antiviral activity against HCV assessed as inhibition of viral replication by luciferase assay; assay type: functional, organism-based, Hepacivirus hominis
Outline: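 Huh-5-2 replicon cells (5 × 10³/well) seeded in complete DMEM with G418, 24 h at 37 °C (5% CO2), then medium refreshed with G418 and compounds added from DMSO stock; 4 days at 37 °C; luciferase activity read by Steady-Glo. EC50 = concentration inhibiting HCV RNA replication by 50%, averaged from triplicate determinations; IFN-α as positive control.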

[1] = Selectivity index, ratio of CC50 for human Huh5-2 cells to EC50 for HCV; design: species or system Huh-5-2
Outline: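 Selectivity index computed as CC50 (Huh-5-2 proliferation, WST-1, 3 days) divided by EC50 (replicon luciferase, 4 days), both from the same Huh-5-2 cell line.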

[2] = Cytotoxicity against human Huh5-2 cells after 3 days by WST-1 assay; assay type: cell-based, Huh-5-2
Outline: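 Huh-5-2 cells seeded at 5 × 10³/well in complete DMEM with G418; serial compound dilutions in DMEM without G418 added 24 h later; cells proliferated 3 days at 37 °C; cell number by WST-1. CC50 = concentration reducing cell proliferation by 50%.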

## N#Cc1cccc(COc2cc(O)c3c(=O)c(O)c(-c4ccccc4)oc3c2)c1
Hepatitis C virus
  pEC50: 5.52
[1]
  Selectivity Index: 24
[2]
  CC50 at 72 h: 72 µM

## O=c1c(O)c(-c2ccccc2)oc2cc(OCc3ccccc3[N+](=O)[O-])cc(O)c12
Hepatitis C virus
  pEC50: 4.60
[1]
  Selectivity Index: 1.3
[2]
  CC50 at 72 h: 32 µM

## O=c1c(O)c(-c2ccccc2)oc2cc(OCc3ccccc3Cl)cc(O)c12
Hepatitis C virus
  pEC50: 4.52
[2]
  CC50 at 72 h: > 100 µM

## N#Cc1ccc(COc2cc(O)c3c(=O)c(O)c(-c4ccccc4)oc3c2)cc1
Hepatitis C virus
  pEC50: 4.72
[1]
  Selectivity Index: 4.9
[2]
  CC50 at 72 h: 94 µM

## O=c1c(O)c(-c2ccccc2)oc2cc(OCc3cccc(Cl)c3)cc(O)c12
Hepatitis C virus
  pEC50: 4.66
[2]
  CC50 at 72 h: > 100 µM

## O=c1c(O)c(-c2ccccc2)oc2cc(OCc3ccccc3Br)cc(O)c12
Hepatitis C virus
  pEC50: 5.00
[2]
  CC50 at 72 h: > 100 µM

## O=c1c(O)c(-c2ccccc2)oc2cc(OCc3ccc(Cl)cc3)cc(O)c12
Hepatitis C virus
  pEC50: 5.10
[2]
  CC50 at 72 h: > 100 µM

## O=c1c(O)c(-c2ccccc2)oc2cc(OCc3ccc([N+](=O)[O-])cc3)cc(O)c12
Hepatitis C virus
  pEC50: 5.00
[1]
  Selectivity Index: 9.3
[2]
  CC50 at 72 h: 93 µM

## COc1ccccc1COc1cc(O)c2c(=O)c(O)c(-c3ccccc3)oc2c1
Hepatitis C virus
  pEC50: 4.28
[2]
  CC50 at 72 h: > 100 µM

## Cc1ccc(COc2cc(O)c3c(=O)c(O)c(-c4ccccc4)oc3c2)cc1
Hepatitis C virus
  pEC50: 5.22
[1]
  Selectivity Index: 14.7
[2]
  CC50 at 72 h: 88 µM

## COc1ccc(COc2cc(O)c3c(=O)c(O)c(-c4ccccc4)oc3c2)cc1
Hepatitis C virus
  pEC50: 4.42
[2]
  CC50 at 72 h: > 100 µM

## Cc1ccccc1COc1cc(O)c2c(=O)c(O)c(-c3ccccc3)oc2c1
Hepatitis C virus
  pEC50: 5.15
[1]
  Selectivity Index: 2.4
[2]
  CC50 at 72 h: 17 µM

## O=c1c(O)c(-c2ccccc2)oc2cc(OCc3ccc(Br)cc3)cc(O)c12
Hepatitis C virus
  pEC50: 5.22
[2]
  CC50 at 72 h: > 100 µM

## COc1cccc(COc2cc(O)c3c(=O)c(O)c(-c4ccccc4)oc3c2)c1
Hepatitis C virus
  pEC50: 4.82
[2]
  CC50 at 72 h: > 100 µM

## O=c1c(O)c(-c2ccccc2)oc2cc(OCc3cccc([N+](=O)[O-])c3)cc(O)c12
Hepatitis C virus
  pEC50: 5.70
[1]
  Selectivity Index: 38
[2]
  CC50 at 72 h: 76 µM

## O=c1c(O)c(-c2ccc(C(F)(F)F)cc2)oc2cc(OCc3ccc(Cl)cc3)cc(O)c12
Hepatitis C virus
  pEC50: 5.52
[1]
  Selectivity Index: 24.3
[2]
  CC50 at 72 h: 73 µM

## COc1ccc(-c2oc3cc(OCc4ccc(Cl)cc4)cc(O)c3c(=O)c2O)cc1
Hepatitis C virus
  pEC50: 5.22
[1]
  Selectivity Index: 10.7
[2]
  CC50 at 72 h: 64 µM

## Cc1cccc(COc2cc(O)c3c(=O)c(O)c(-c4ccccc4)oc3c2)c1
Hepatitis C virus
  pEC50: 4.57
[1]
  Selectivity Index: 1.3
[2]
  CC50 at 72 h: 35 µM

## O=c1c(O)c(-c2ccccc2)oc2cc(OCc3cccc(Br)c3)cc(O)c12
Hepatitis C virus
  pEC50: 4.43
[2]
  CC50 at 72 h: > 100 µM

## N#Cc1ccc(-c2oc3cc(OCc4ccc(Cl)cc4)cc(O)c3c(=O)c2O)cc1
Hepatitis C virus
  pEC50: 6.05
[1]
  Selectivity Index: 74.4
[2]
  CC50 at 72 h: 67 µM

## O=C(O)/C(O)=C/C(=O)c1cccc(NCc2ccc(Cl)cc2)c1
Hepatitis C virus
  pEC50: 6.09

## N#Cc1ccccc1COc1cc(O)c2c(=O)c(O)c(-c3ccccc3)oc2c1
Hepatitis C virus
  pEC50: 4.41
[1]
  Selectivity Index: 0.6
[2]
  CC50 at 72 h: 22 µM
